From ChEMBL document CHEMBL1128448, “Synthesis and antifungal activity of new azole derivatives containing an N-acylmorpholine ring” (1995) come the findings set out here.

As usually defined, the MIC is the lowest concentration found to suppress growth. As usually defined, the MFC is the lowest tested concentration that kills the fungus rather than only halting it. A higher MFC goes with weaker fungicidal potency.

SMILES strings stand for the structures. In brackets after ≈: the same amount, converted by molar mass.

What all share (assay type): functional
Assay [1] concerns Candida albicans. Put plainly: In vivo evaluation of minimum inhibitory concentration against Candida albicans 406. The method in brief:
(§1)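 Broth macrodilution MIC following NCCLS M27-P, in RPMI-1640 buffered with 0.165 M MOPS. Fluconazole was dissolved in water and other drugs in DMSO. C. parapsilosis ATCC 22019 served as the reference strain in every run. MIC was the lowest concentration giving turbidity at or below the 80% inhibition standard.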

Assay [2] deals with Kluyveromyces marxianus. Put plainly: In vivo Evaluation of minimum inhibitory concentration against Candida pseudotropicalis 13. To be noted: Kluyveromyces marxianus; read-out: MIC. In outline: (§2)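 Stocks are 800 μg/mL in 50% ethanol. Each plate gets 10 μL of inoculum at 10^5 cfu/mL. Incubation at 25 °C, 48 h for yeasts and 120 h for dermatophytes and molds. Organisms are ATCC strains or clinical isolates.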

Assay [3] relates to Rattus norvegicus. Put plainly: In vivo evaluation of antifungal activity against vaginal candidosis in rat at dose 0.1 mg/kg on 15th day. In outline: (§3)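 Groups of 10 female Wistar rats given estradiol 25 mg/kg sc on day -5, then vaginally inoculated with C. albicans on day 0. Infection is confirmed by culture of day-3 swabs. Compound is dosed orally once daily on days 3–5; controls get vehicle. Cure is scored by culture of vaginal swabs taken on days 10 and 15.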

The test system of assay [4] is Candida albicans. Description: In vivo evaluation of minimum inhibitory concentration against Candida albicans 60. In outline: as §1
Assay [5] concerns Rattus norvegicus. Description: In vivo evaluation of antifungal activity against vaginal candidosis in rat at dose 0.1 mg/kg on 10th day. In outline: as §3
Assay [6] relates to Candida tropicalis. Put plainly: In vivo Evaluation of minimum inhibitory concentration against Candida tropicalis 2.11. In outline:
as §2

The subject of assay [7] is Rattus norvegicus. Description: In vivo evaluation of antifungal activity against vaginal candidosis in rat at dose 0.25 mg/kg on 10th day. In outline:
(§4)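 Groups of 10 female Wistar rats given estradiol 25 mg/kg sc on day -5, infected intravaginally with C. albicans by sterile swab on day 0; infection confirmed on day 3 by swab culture (TSB, then Sabouraud agar). Oral dosing once daily on days 3, 4, 5; vehicle controls. Vaginal swabs cultured on days 10 and 15; read-out % cured (culture-negative).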

Assay [8] concerns Nakaseomyces glabratus. Put plainly: In vivo Evaluation of minimum inhibitory concentration against Torulopsis glabrata 78. To be noted: in the assay text read “In vitro” for “In vivo”. In outline:
as §2

Assay [9] relates to Rhodotorula mucilaginosa. Put plainly: In vivo Evaluation of minimum inhibitory concentration against Rhodotorula rubra 16. The conditions noted are these: in the assay text read “In vitro” for “In vivo”. In outline:
as §2

The next assay deals with Nannizzia gypsea. Description: In vitro evaluation of minimum inhibitory concentration against Microsporum gypseum 22. To be noted: Nannizzia gypsea; read-out: MIC. The method in brief:
as §2

Assay [10] relates to Candida tropicalis. Put plainly: Evaluation of In vitro antifungal activity against Candida tropicalis 2.11 by broth macro dilution method. The method in brief:
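Yeast MIC and MFC by broth macrodilution per NCCLS M27-P in RPMI-1640 buffered with 0.165 M MOPS. Fluconazole in sterile water, other drugs in DMSO. C. parapsilosis ATCC 22019 is the reference strain in each run. MIC is the lowest concentration with turbidity ≤ the 80% inhibition standard. For MFC, 0.04 mL from clear tubes is plated on Sabouraud agar; MFC is the lowest concentration giving ≤1 colony.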

For assay [11], the system named is Mus musculus. Description: In vivo evaluation of % survival rate after peroral administration on 7th day at dose 20 mg/kg. The conditions noted are these: route oral.
Assay [12] has as its system Mus musculus. Description: In vivo evaluation of % survival rate after peroral administration on 7th day at dose 10 mg/kg. To be noted: route oral.
The subject of assay [13] is Mus musculus. Description: In vivo evaluation of % survival rate after peroral administration on 9th day at dose 20 mg/kg. To be noted: route oral.
The test system of assay [14] is Candida albicans. Description: […] Evaluation of minimum inhibitory concentration against Candida albicans 60. In outline: as §2
The test system of assay [15] is Mus sp. Put plainly: In vivo evaluation of % survival rate after peroral administration on 9th day at dose 2.5 mg/kg. The conditions noted are these: Mus sp., po.
Assay [16] relates to Rattus norvegicus. Put plainly: In vivo evaluation of antifungal activity against vaginal candidosis in rat at dose 0.5 mg/kg on 15th day. The method in brief: (§5)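 Female Wistar rats, 10 per group, received estradiol 25 mg/kg sc on day -5. On day 0 they were infected intravaginally with C. albicans by sterile swab. Infection was confirmed on day 3 by culturing the swab in TSB and then on Sabouraud agar. Oral dosing was once daily on days 3, 4 and 5; controls got vehicle only. Vaginal swabs taken on days 10 and 15 were cultured and read the next day.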

The test system of assay [17] is Mus musculus. Description: In vivo evaluation of % survival rate after peroral administration on 5th day at dose 10 mg/kg. The conditions noted are these: route oral.
Assay [18] has as its system Mus musculus. Put plainly: In vivo evaluation of % survival rate after peroral administration on 5th day at dose 20 mg/kg. The conditions noted are these: route oral.
Assay [19] has as its system Mus musculus. Put plainly: In vivo evaluation of % survival rate after peroral administration on 3rd day at dose 5 mg/kg. The conditions noted are these: route oral.
Assay [20] concerns Mus musculus. Description: In vivo evaluation of % survival rate after peroral administration on 3rd day at dose 10 mg/kg. The conditions noted are these: route oral.
In assay [21] the test system is Mus musculus. Put plainly: In vivo evaluation of % survival rate after peroral administration on 7th day at dose 5 mg/kg. The conditions noted are these: route oral.
Assay [22] relates to Mus musculus. Description: In vivo evaluation of % survival rate after peroral administration on 9th day at dose 10 mg/kg. The conditions noted are these: route oral.
The subject of assay [23] is Mus sp. Put plainly: In vivo evaluation of % survival rate after peroral administration on 7th day at dose 2.5 mg/kg. To be noted: Mus sp., po.
The test system of assay [24] is Rattus norvegicus. Description: In vivo evaluation of antifungal activity against vaginal candidosis in rat at dose 0.5 mg/kg on 10th day. In outline: as §5
The subject of assay [25] is Kluyveromyces marxianus. Put plainly: In vitro evaluation of minimum inhibitory concentration against Candida pseudotropicalis 13. The conditions noted are these: Kluyveromyces marxianus; read-out: MIC. In outline: as §2
Assay [26] deals with Mus musculus. Put plainly: In vivo evaluation of % survival rate after peroral administration on 9th day at dose 5 mg/kg. The conditions noted are these: route oral.
In assay [27] the test system is Mus musculus. Description: In vivo evaluation of % survival rate after peroral administration on 3rd day at dose 20 mg/kg. The conditions noted are these: route oral.
The subject of assay [28] is Candida tropicalis. Description: In vitro evaluation of minimum inhibitory concentration against Candida tropicalis 2.11. To be noted: Candida tropicalis; read-out: MIC. In outline: as §2
In assay [29] the test system is Rhodotorula mucilaginosa. Description: In vitro evaluation of minimum inhibitory concentration against Rhodotorula rubra 16. To be noted: Rhodotorula mucilaginosa; read-out: MIC. The method in brief:
as §2

Assay [30] has as its system Nakaseomyces glabratus. Description: In vitro evaluation of minimum inhibitory concentration against Torulopsis glabrata 78. The conditions noted are these: Nakaseomyces glabratus; read-out: MIC. The method in brief: as §2
Assay [31] deals with Rattus norvegicus. Put plainly: In vivo evaluation of antifungal activity in against vaginal candidosis in rat at dose 0.25 mg/kg on 10th day. In outline:
as §4

Assay [32] deals with Mus musculus. Put plainly: In vivo evaluation of % survival rate after peroral administration on 5th day at dose 5 mg/kg. To be noted: route oral.
For assay [33], the system named is Mus sp. Put plainly: In vivo evaluation of % survival rate after peroral administration on 3rd day at dose 2.5 mg/kg. The conditions noted are these: Mus sp., po.
Assay [34] has as its system Mus sp. Description: In vivo evaluation of % survival rate after peroral administration on 5th day at dose 2.5 mg/kg. The conditions noted are these: Mus sp., po.
Assay [35] deals with Candida albicans. Description: […] Evaluation of minimum inhibitory concentration against Candida albicans 406. The method in brief:
as §2

Turning to `C[C@H]1N(C(=O)c2ccc(C(F)(F)F)cc2)C[C@H](O)O[C@@]1(Cn1cncn1)c1ccc(F)cc1F` (stereo in doubt; (-)-39a), the MIC against Candida albicans [1] is 1.25 µg/mL (≈ 2.59 µM); in the assay with Kluyveromyces marxianus [2], 20 µg/mL (≈ 41.5 µM); against Candida albicans [4], 2.5 µg/mL (≈ 5.18 µM); in the assay on Candida tropicalis [6], 40 µg/mL (≈ 82.9 µM); in the assay with Nakaseomyces glabratus [8] it was greater than 80 µg/mL; in the assay on Rhodotorula mucilaginosa [9], greater than 80 µg/mL. The MIC in the assay on Nannizzia gypsea came to 80 µg/mL (≈ 166 µM); with Candida tropicalis [10] it was 64 µg/mL (≈ 133 µM). The Cure rate in the assay on Rattus norvegicus [3] was 50%; in the assay on Rattus norvegicus [5] it was 30%; in the assay on Rattus norvegicus [7], 95%. The molecule also displayed an MFC in the assay on Candida tropicalis [10] greater than 64 µg/mL.
In the case of `OC(Cn1cncn1)(Cn1cncn1)c1ccc(F)cc1F` [FLUCONAZOLE], the survival at 20 mg/kg came out at 98% with Mus musculus [11], 75% with Mus musculus [13], 100% in the assay with Mus musculus [18] and 100% in the assay on Mus musculus [27]. The survival at 10 mg/kg in the assay with Mus musculus [12] stood at 80%; in the assay with Mus musculus [17], 100%; with Mus musculus [20], 100%; with Mus musculus [22], 60%. Further, the MIC in the assay with Candida albicans [14] was 2.5 µg/mL (≈ 8.16 µM); with Kluyveromyces marxianus [25], 80 µg/mL (≈ 261 µM); in the assay with Candida tropicalis [28], 80 µg/mL (≈ 261 µM); in the assay with Rhodotorula mucilaginosa [29] it was greater than 80 µg/mL; in the assay with Nakaseomyces glabratus [30], greater than 80 µg/mL; in the assay on Nannizzia gypsea it was greater than 80 µg/mL. In addition, the figures for the MIC in the assay with Candida tropicalis [10] and against Candida albicans [35] were 1 µg/mL (≈ 3.27 µM) and 2.5 µg/mL (≈ 8.16 µM), respectively. For the same molecule, the survival at 2.5 mg/kg with Mus sp. [15] was found to be 70%; with Mus sp. [23], 95%; in the assay on Mus sp. [33], 100%; in the assay on Mus sp. [34] it was 100%. For the same molecule, the Cure rate is listed as 20% with Rattus norvegicus [16], 20% in the assay on Rattus norvegicus [24] and 10% in the assay with Rattus norvegicus [31]. Also, the survival at 5 mg/kg with Mus musculus [19] was 100%; in the assay with Mus musculus [21], 90%; with Mus musculus [26], 40%; in the assay on Mus musculus [32] it was 100%. The molecule further displayed an MFC against Candida tropicalis [10] greater than 64 µg/mL.
